Test results: ChEMBL document CHEMBL4350966 (J Med Chem, 2019)

How the values were obtained:
fMet-Leu-Phe receptor [1] = molecular target: T1, fMet-Leu-Phe receptor (Homo sapiens, UniProt P21462); assay: Biased agonist activity at human FPR1 expressed in FlpIn-CHO cells assessed as stimulation of ERK1/2 phosphorylation measured after 7 mins by Alphascreen assay; type: cell-based
T1 sequence (P21462 whole entry): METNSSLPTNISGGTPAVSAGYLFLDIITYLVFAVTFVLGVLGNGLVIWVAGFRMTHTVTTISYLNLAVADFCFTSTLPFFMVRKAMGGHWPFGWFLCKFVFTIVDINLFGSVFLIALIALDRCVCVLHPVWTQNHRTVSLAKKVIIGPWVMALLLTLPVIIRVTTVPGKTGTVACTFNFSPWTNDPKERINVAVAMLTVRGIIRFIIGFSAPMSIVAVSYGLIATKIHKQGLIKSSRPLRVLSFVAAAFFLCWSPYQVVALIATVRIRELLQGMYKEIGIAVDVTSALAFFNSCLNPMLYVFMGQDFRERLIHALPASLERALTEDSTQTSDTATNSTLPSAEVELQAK
In short: (§1)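 Agonist transduction coefficients (Log(τ/KA)) for each signaling output estimated with an extension of the Black-Leff operational model. Values normalized to a reference ligand and to Ca2+ mobilization as reference pathway, giving ΔLog(τ/KA) and Log(bias factors). Data are mean ± SEM of 4 independent experiments, each performed in duplicate.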

fMet-Leu-Phe receptor [2] = molecular target: T1, fMet-Leu-Phe receptor; assay: Biased agonist activity at human FPR1 expressed in FlpIn-CHO cells assessed as intracellular calcium mobilization by Fluo-4-AM dye based fluorescence assay; type: functional, cell-based; in short: as §1
[3] = Protein binding in human plasma by chromatographic method; type: ADME, cell-free; details: read-out: PPB (converted)
In short: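 Human plasma protein binding estimated by a chromatographic method; reported as percent bound.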

[4] = Lipophilicity, log P of the compound by chromatographic method; type: physicochemical
In short: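 Lipophilicity ([…]) measured chromatographically.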

[5] = Kinetic solubility of the compound at pH 2; type: physicochemical; details: buffer, read-out: Kinetic_solubility
In short: (§2)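 Kinetic solubility measured by nephelometry at pH 2.0 and pH 6.5; reported in μg/mL.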

[6] = Kinetic solubility of the compound at pH 6.5; type: physicochemical; details: buffer, read-out: Kinetic_solubility; in short: as §2
[7] = molecular target: T2, N-formyl peptide receptor 2 (Homo sapiens, UniProt P25090); assay: Biased agonist activity at human FPR2 expressed in FlpIn-CHO cells assessed as stimulation of ERK1/2 phosphorylation measured after 7 mins by Alphascreen assay; type: cell-based; in short: as §1
T2 sequence (P25090 whole entry): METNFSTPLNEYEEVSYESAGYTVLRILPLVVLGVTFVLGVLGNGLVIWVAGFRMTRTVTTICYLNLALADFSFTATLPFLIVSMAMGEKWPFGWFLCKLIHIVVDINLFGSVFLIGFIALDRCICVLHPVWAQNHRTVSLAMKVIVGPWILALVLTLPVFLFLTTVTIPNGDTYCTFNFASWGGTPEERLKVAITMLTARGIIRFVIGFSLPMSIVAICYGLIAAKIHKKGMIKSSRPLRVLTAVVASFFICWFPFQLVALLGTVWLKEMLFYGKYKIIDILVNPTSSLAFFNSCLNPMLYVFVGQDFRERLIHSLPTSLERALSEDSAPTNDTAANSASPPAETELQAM

[8] = molecular target: T2, N-formyl peptide receptor 2; assay: Biased agonist activity at human FPR2 expressed in FlpIn-CHO cells assessed as intracellular calcium mobilization by Fluo-4-AM dye based fluorescence assay; type: functional, cell-based; in short: as §1
[9] = Intrinsic clearance in mouse liver microsomes assessed per mg protein; type: ADME, Microsome
In short: (§3)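 Intrinsic clearance measured in vitro in mouse and human liver microsomes; reported as μL/min/mg protein.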

[10] = molecular target: T3, fMet-Leu-Phe receptor (Homo sapiens) (UniProt P21462); assay: Bias factor, transduction co-efficient for biased agonist activity at human FPR1 expressed in FlpIn-CHO cells assessed as stimulation of ERK1/2 phosphorylation relative to 1-(4-chlorophenyl)-3-(5-isopropyl-1-methyl-3-oxo-2-phenyl-2,3-dihydro-1H-pyrazol-4-yl)urea to transduction co-efficient for …; type: functional, cell-based
T3 sequence (whole entry): T1 sequence (P21462 whole entry)

[11] = Intrinsic clearance in human liver microsomes assessed per mg protein; type: ADME, Microsome; in short: as §3

Structure (SMILES) | EC50 (fMet-Leu-Phe receptor [1]; read-out: pEC50 (converted)) | EC50 (fMet-Leu-Phe receptor [2]; read-out: pEC50 (converted)) | further results
CCC(C(=O)Nc1ccc(Cl)cc1)n1nc(C)cc(Cc2ccccc2OC)c1=O (stereo not drawn) | 1.86 µM | > 100 µM | 
Cc1cc(Cc2cccc(F)c2)c(=O)n(C(C)C(=O)Nc2ccc(Br)cc2)n1 (stereo not drawn) |  | > 100 µM | 
CCCCC(C(=O)Nc1ccc(Cl)cc1)n1nc(C(F)(F)F)cc(Cc2ccccc2OC)c1=O (stereo not drawn) | > 100 µM | > 100 µM | 
COc1ccccc1Cc1cc(C)nn(CC(=O)Nc2ccc(Cl)cc2)c1=O |  | > 100 µM | 
CCCCC(C(=O)Nc1ccc(Br)cc1)n1nc(C)cc(Cc2cccc(OC)c2OC)c1=O (stereo not drawn) | 0.245 µM | 0.00646 µM | 
COc1ccccc1Cc1cc(C)nn(CC(=O)Nc2c(F)cc(Cl)cc2F)c1=O | > 100 µM | > 100 µM | 
COc1ccccc1Cc1cc(C)nn(CC(=O)Nc2ccc(OC(F)(F)F)cc2)c1=O | > 100 µM | > 100 µM | 
COc1ccc(Cc2cc(C)nn(C(C)C(=O)Nc3ccc(Br)cc3)c2=O)cc1 (stereo not drawn) |  | > 100 µM | 
COc1cccc(Cc2cc(C)nn(C(C)C(=O)Nc3cccc(F)c3)c2=O)c1 (stereo not drawn) |  | > 100 µM | 
CCCCC(C(=O)Nc1ccc(Br)cc1)n1nc(C)cc(Cc2cccc(OC)c2)c1=O (stereo not drawn) | 0.148 µM | 11.5 µM | 
CCCCC(C(=O)Nc1ccc(Cl)cc1)n1nc(C)cc(Cc2ccccc2OC)c1=O (stereo not drawn) |  |  | fraction unbound [3]: 0.016; logP [4]: 5.2; solubility kinetic [5]: < 0.78 µg/mL; EC50 (fMet-Leu-Phe receptor [1]; read-out: EC50): 0.083 µM; solubility kinetic [6]: < 0.78 µg/mL; EC50 [7]: 0.0708 µM; EC50 [8]: 0.0513 µM; microsomal CLint [9]: 233 µL/min/mg; fold change (FC) [10]: 20; EC50 (fMet-Leu-Phe receptor [2]): 0.891 µM
COc1cccc(Cc2cc(C)nn(C(C)C(=O)Nc3ccc(Cl)cc3)c2=O)c1OC (stereo not drawn) | 0.145 µM | 0.155 µM | 
COc1cccc(Cc2cc(C)nn(CC(=O)Nc3ccc(Cl)cc3F)c2=O)c1 | 5.62 µM | > 100 µM | 
COc1cccc(OC)c1Cc1cc(C)nn(CC(=O)Nc2ccc(Cl)cc2)c1=O | 2.63 µM | 2.82 µM | 
COc1ccccc1Cc1cc(C)nn(C(C)C(=O)Nc2ccc(Cl)cc2)c1=O (stereo not drawn) | 1.38 µM | 17.4 µM | 
COc1ccccc1Cc1cc(C)nn(CC(=O)Nc2cccc(C#N)c2)c1=O | > 100 µM | > 100 µM | 
COc1ccccc1Cc1cc(C)nn(CC(=O)Nc2ccc(Cl)cc2Cl)c1=O | > 100 µM | > 100 µM | 
Cc1cc(Cc2ccc(F)cc2)c(=O)n(C(C)C(=O)Nc2ccc(Br)cc2)n1 (stereo not drawn) |  | > 100 µM | 
COc1ccccc1Cc1cc(C(F)(F)F)nn(CC(=O)Nc2ccc(Cl)cc2)c1=O | > 100 µM | > 100 µM | 
COc1cccc(Cc2cc(C)nn(C(C)C(=O)Nc3ccc(F)cc3)c2=O)c1 (stereo not drawn) |  | > 100 µM | 
COc1cccc(Cc2cc(C)nn(C(C)C(=O)Nc3cccc(Cl)c3)c2=O)c1 (stereo not drawn) | > 100 µM | > 100 µM | 
CCCC(C(=O)Nc1ccc(Cl)cc1)n1nc(C)cc(Cc2ccccc2OC)c1=O (stereo not drawn) | 6.31 µM | 9.77 µM | 

Structure (SMILES) | EC50 (fMet-Leu-Phe receptor [1]; read-out: pEC50 (converted)) | EC50 (fMet-Leu-Phe receptor [2]; read-out: pEC50 (converted)) | further results
Cc1cc(Cc2ccc(F)cc2)c(=O)n(CC(=O)Nc2ccc(Br)cc2[N+](=O)[O-])n1 | > 100 µM | > 100 µM | 
COc1ccc(NC(=O)Cn2nc(C)cc(Cc3ccccc3OC)c2=O)cc1 |  | > 100 µM | 
COc1ccc(OC)c(Cc2cc(C)nn(CC(=O)Nc3ccc(Cl)cc3)c2=O)c1 |  | 6.31 µM | 
COc1cccc(Cc2cc(C)nn(C(C)C(=O)Nc3ccccc3Cl)c2=O)c1 (stereo not drawn) | > 100 µM | > 100 µM | 
COc1cccc(Cc2cc(C)nn(CC(=O)Nc3c(F)cc(Cl)cc3F)c2=O)c1 | > 100 µM | > 100 µM | 
COc1cccc(Cc2cc(C)nn(C(C)C(=O)Nc3ccc(Cl)cc3)c2=O)c1 (stereo not drawn) |  | 6.17 to 25.1 µM | fraction unbound [3]: 0.026; logP [4]: 4; solubility kinetic [5]: < 1.6 µg/mL; solubility kinetic [6]: < 1.6 µg/mL; EC50 [7]: 9.55 µM; EC50 [8]: > 100 µM; microsomal CLint [11]: 273 µL/min/mg
COc1ccccc1Cc1cc(C)nn(CC(=O)Nc2ccc(C#N)cc2)c1=O | > 100 µM | > 100 µM | 
CCCCC(C(=O)Nc1ccc(Cl)cc1)n1nc(C)cc(Cc2cccc(OC)c2)c1=O (stereo not drawn) | 0.126 µM | 5.25 µM | 
CCc1ccc(NC(=O)Cn2nc(C)cc(Cc3ccccc3OC)c2=O)cc1 |  | > 100 µM | 
Cc1cc(Cc2ccc(F)cc2)c(=O)n(CC(=O)Nc2c(F)cc(F)cc2[N+](=O)[O-])n1 | > 100 µM | > 100 µM | 
COc1ccccc1Cc1cc(C)nn(C(C)C(=O)Nc2ccc(Br)cc2)c1=O (stereo not drawn) |  | > 100 µM | 
COc1ccccc1Cc1cc(C)nn(C(C(=O)Nc2ccc(Cl)cc2)C(C)C)c1=O (stereo not drawn) | 2.82 µM | > 100 µM | 
COc1ccccc1Cc1cc(C)nn(CC(=O)Nc2ccccc2C#N)c1=O | > 100 µM | > 100 µM | 
COc1ccccc1Cc1cc(C)nn(CC(=O)Nc2cccc(Cl)c2)c1=O | > 100 µM | > 100 µM | 
COc1cccc(Cc2cc(C)nn(C(C)C(=O)Nc3ccccc3F)c2=O)c1 (stereo not drawn) | > 100 µM | > 100 µM | 
COc1ccccc1Cc1cc(C)nn(C(C(=O)Nc2ccc(Cl)cc2)C2CC2)c1=O (stereo not drawn) | > 100 µM | > 100 µM | 
CCCCC(C(=O)Nc1ccc(Cl)cc1)n1nc(C)cc(Cc2cccc(OC)c2OC)c1=O (stereo not drawn) | 0.0933 µM | 0.055 µM | EC50 [7]: 0.0617 µM; EC50 [8]: 0.0525 µM
Cc1cc(Cc2ccccc2F)c(=O)n(C(C)C(=O)Nc2ccc(Br)cc2)n1 (stereo not drawn) |  | > 100 µM | 
COc1cccc(Cc2cc(C)nn(CC(=O)Nc3ccc(Cl)cc3)c2=O)c1OC | 0.17 µM | 0.224 µM | 
COc1ccccc1Cc1cc(C)nn(CC(=O)Nc2ccccc2Cl)c1=O | > 100 µM | > 100 µM | 
COc1ccccc1Cc1cc(C)nn(CC(=O)Nc2ccc(Cl)cc2F)c1=O | > 100 µM | > 100 µM | 
CCCCC(C(=O)Nc1ccc(Br)cc1)n1nc(C)cc(Cc2ccccc2OC)c1=O (stereo not drawn) | 0.331 µM | > 100 µM | 
